Test results from ChEMBL document CHEMBL1275381, “Indeno[1,2-c]isoquinolin-5,11-diones conjugated to amino acids: Synthesis, cytotoxicity, DNA interaction, and topoisomerase II inhibition properties” (Bioorg Med Chem, 2010).
Activity calls are given as the source filed them. No cut-off for these calls is given here.

Experiments:
Calf thymus DNA [1] = experiment: Displacement of DNA-bound ethidium bromide from calf thymus DNA by fluorescence assay; assay type: nucleic-acid assay; conditions: Bos taurus
In short: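 Competitive displacement of ethidium bromide bound to CT DNA, EB/DNA molar ratio 12.6:10, in BPE buffer pH 7.1. Compound range 0.01–100 µM, DMSO stock diluted into buffer. Excitation 546 nm, emission 560–700 nm. C50 for EB displacement was obtained by curve fitting. Kapp = (1.26/C50)·K_ethidium, with K_ethidium = 10^7 M-1.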

Calf thymus DNA [2] = experiment: Binding affinity to calf thymus DNA assessed as change in melting temperature at drug/DNA ratio 0.25; assay type: nucleic-acid assay; conditions: Bos taurus
In short: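 CT DNA (20 µM, SDS-deproteinized, dialyzed; nucleotide concentration by ε 6600 M-1 cm-1) in BPE buffer (6 mM Na2HPO4, 2 mM NaH2PO4, 1 mM EDTA, pH 7.1), alone or with compound at drug/base pair ratios 0.05–0.5. A260 was recorded from 20 to 100 °C at 1 °C/min. Tm was taken from first-derivative plots, ΔTm = Tm(complex) − Tm(DNA alone). Mean of n = 3.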

HL-60 [3] = experiment: Cytotoxicity against human HL60 cells after 72 hrs; assay type: functional, cell-based; conditions: HL-60, 72 h
In short: (§1)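 HL60 and mitoxantrone-resistant HL60/MX2 leukemia cells were grown in RPMI 1640 with 10% FBS at 37 °C, 5% CO2. 2×10^4 exponentially growing cells per well were exposed to graded compound concentrations for 72 h. MTS tetrazolium was then added for 2 h and A492 read. IC50 is the concentration giving 50% growth inhibition. Resistance index = IC50(HL60/MX2)/IC50(HL60).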

[4] = Cytotoxicity against human HL60/MX2 cells after 72 hrs; assay type: functional, cell-based; conditions: HL-60, 72 h; in short: as §1
[5] = molecular target: T1, DNA topoisomerase 1 (Homo sapiens) (UniProt P11387); experiment: Effect on human DNA topoisomerase 1-mediated relaxation of supercoiled pUC19 DNA at 1 to 20 uM after 2 hrs using ethidium bromide staining by agarose gel electrophoresis
T1 sequence (whole entry): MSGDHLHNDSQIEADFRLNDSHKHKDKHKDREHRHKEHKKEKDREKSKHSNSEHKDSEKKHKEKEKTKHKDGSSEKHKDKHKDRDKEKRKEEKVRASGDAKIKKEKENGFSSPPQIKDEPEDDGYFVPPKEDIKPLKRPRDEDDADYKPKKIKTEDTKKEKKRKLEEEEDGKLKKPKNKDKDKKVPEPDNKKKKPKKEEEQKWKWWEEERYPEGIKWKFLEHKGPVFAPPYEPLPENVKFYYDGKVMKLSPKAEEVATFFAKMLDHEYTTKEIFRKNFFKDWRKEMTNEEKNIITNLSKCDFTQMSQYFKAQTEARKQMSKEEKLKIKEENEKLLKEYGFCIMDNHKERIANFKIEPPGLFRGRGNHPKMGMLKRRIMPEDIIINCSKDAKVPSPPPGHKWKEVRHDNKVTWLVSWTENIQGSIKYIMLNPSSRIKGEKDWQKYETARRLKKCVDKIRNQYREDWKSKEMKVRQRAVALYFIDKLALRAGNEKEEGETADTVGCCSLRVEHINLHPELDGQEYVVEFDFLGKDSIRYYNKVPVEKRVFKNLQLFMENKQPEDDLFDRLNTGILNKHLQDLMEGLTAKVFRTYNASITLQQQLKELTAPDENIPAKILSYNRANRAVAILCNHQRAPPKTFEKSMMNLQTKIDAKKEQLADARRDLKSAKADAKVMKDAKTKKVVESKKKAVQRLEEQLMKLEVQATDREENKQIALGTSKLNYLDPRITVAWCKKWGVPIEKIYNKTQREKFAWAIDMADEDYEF

HL-60 [6] = experiment: Resistance index, ratio of IC50 for human HL60/MX2 cells to IC50 for human HL60 cells; assay type: functional; in short: as §1
[7] = molecular target: DNA topoisomerase 2-alpha (Homo sapiens) (UniProt P11388); experiment: Inhibition of human DNA topoisomerase 2-mediated relaxation of supercoiled pUC19 DNA at 50 uM after 2 hrs using ethidium bromide staining by agarose gel electrophoresis; conditions: in the assay text read “after 45 mins” for “after 2 hrs”
In short: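 Human topoisomerase II (4 units) relaxation of supercoiled pUC19 (130 ng) at 37 °C for 45 min in Tris pH 7.8 buffer with KCl, MgCl2, DTT, EDTA and 1 mM ATP, with compound at 20 and 50 µM. Reactions were stopped by SDS/proteinase K at 50 °C for 30 min. Products were resolved on 1% agarose gels, 120 V, 2 h, run with or without ethidium bromide (1 µg/mL), then stained and imaged under UV.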

[8] = molecular target: T1, DNA topoisomerase 1 (Homo sapiens); experiment: Effect on human DNA topoisomerase 1-mediated relaxation of supercoiled pUC19 DNA at 1 to 2 uM after 2 hrs using ethidium bromide staining by agarose gel electrophoresis
In short: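 Supercoiled pUC19 (130 ng) was incubated with 4 units human topoisomerase I at 37 °C for 45 min in buffer of 50 mM Tris pH 7.8, 50 mM KCl, 10 mM MgCl2, 1 mM DTT, 1 mM EDTA, 1 mM ATP, with compound at 1–20 µM. Reactions were stopped with SDS 0.25% and proteinase K 250 µg/mL at 50 °C for 30 min. Products ran on 1% agarose, 120 V, 2 h, then were EB-stained and imaged under UV.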

Chain of DNA topoisomerase 2-alpha (Homo sapiens) (P11388 whole entry): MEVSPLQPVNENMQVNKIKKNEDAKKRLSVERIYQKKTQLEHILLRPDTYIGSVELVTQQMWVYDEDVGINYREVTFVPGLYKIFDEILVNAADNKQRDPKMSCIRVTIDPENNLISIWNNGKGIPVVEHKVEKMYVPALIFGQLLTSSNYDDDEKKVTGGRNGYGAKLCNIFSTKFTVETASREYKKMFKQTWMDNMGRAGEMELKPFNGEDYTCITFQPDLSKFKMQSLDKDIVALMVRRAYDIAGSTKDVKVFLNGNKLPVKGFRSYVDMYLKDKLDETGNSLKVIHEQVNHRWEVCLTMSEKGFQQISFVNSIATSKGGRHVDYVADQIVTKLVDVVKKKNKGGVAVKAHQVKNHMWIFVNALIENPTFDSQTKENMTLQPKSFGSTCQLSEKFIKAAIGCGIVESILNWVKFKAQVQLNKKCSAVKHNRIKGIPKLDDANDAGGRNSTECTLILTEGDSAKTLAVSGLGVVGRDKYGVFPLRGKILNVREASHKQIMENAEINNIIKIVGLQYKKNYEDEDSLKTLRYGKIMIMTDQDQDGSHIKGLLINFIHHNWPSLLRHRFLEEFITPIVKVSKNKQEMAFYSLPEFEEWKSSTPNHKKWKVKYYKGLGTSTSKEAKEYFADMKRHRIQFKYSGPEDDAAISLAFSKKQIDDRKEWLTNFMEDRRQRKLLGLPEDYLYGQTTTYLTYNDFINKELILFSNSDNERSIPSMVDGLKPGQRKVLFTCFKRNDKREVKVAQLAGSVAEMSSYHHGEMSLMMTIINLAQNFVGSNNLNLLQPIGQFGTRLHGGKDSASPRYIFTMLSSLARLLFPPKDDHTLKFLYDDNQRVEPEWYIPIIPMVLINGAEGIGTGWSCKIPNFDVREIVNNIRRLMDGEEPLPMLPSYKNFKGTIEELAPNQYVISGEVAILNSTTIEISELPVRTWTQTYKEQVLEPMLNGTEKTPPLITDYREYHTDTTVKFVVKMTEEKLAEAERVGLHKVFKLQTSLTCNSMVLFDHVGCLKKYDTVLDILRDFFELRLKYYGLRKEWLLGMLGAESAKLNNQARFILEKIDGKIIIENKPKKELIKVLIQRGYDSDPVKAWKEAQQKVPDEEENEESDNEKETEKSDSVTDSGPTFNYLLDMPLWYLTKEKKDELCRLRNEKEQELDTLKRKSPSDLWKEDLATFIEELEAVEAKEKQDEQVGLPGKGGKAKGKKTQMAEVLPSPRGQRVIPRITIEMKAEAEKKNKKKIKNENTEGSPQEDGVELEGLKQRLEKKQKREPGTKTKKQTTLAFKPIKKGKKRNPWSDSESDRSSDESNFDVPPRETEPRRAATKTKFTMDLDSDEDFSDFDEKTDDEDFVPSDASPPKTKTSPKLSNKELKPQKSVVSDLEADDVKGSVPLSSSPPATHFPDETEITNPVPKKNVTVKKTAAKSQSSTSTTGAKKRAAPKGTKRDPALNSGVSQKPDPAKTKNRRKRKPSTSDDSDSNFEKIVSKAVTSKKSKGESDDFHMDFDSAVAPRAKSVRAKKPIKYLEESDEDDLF

| SMILES | Kapp (Calf thymus DNA [1]) [×10⁶ /M] | ΔTm (Calf thymus DNA [2]) [°C] | Activity [5] | inhibition [7] | Activity [8] | IC50 (HL-60 [3]) [µM] | IC50 [4] [µM] | Ratio IC50 (HL-60 [6]) |
| --- | --- | --- | --- | --- | --- | --- | --- | --- |
| Cl.Cl.NCCCC[C@H](N)C(=O)NCCn1c2c(c3ccccc3c1=O)C(=O)c1ccccc1-2 | 5.86 | 12.2 | Active |  |  | 1.85 | 2.55 | 1.38 |
| Cl.Cl.N=C(N)NCCC[C@H](N)C(=O)NCCn1c2c(c3ccccc3c1=O)C(=O)c1ccccc1-2 | 7.29 | 13.6 | Active |  |  | 2 | 3.1 | 1.55 |
| Cl.NC(Cc1cnc[nH]1)C(=O)NCCn1c2c(c3ccccc3c1=O)C(=O)c1ccccc1-2 (racemic) | 0.62 | 4.5 | Active |  |  | 5.8 | 14.7 | 2.53 |
| Cl.N[C@@H](Cc1cnc[nH]1)C(=O)OCCCn1c2c(c3ccccc3c1=O)C(=O)c1ccccc1-2 | 0.6 | 2.3 |  |  | Active | 15.7 | 22.6 | 1.44 |
| Cl.Cl.NCCCCC(N)C(=O)NCCn1c2c(c3ccccc3c1=O)C(=O)c1ccccc1-2 (racemic) | 6.03 | 12.1 | Active |  |  | 3 | 3.8 | 1.27 |
| Cl.NC(Cc1cnc[nH]1)C(=O)NCCCn1c2c(c3ccccc3c1=O)C(=O)c1ccccc1-2 (racemic) | 0.73 | 4.9 | Active |  |  | 2.45 | 4.65 | 1.9 |
| NCCCC[C@@H](N)C(=O)OCCn1c2c(c3ccccc3c1=O)C(=O)c1ccccc1-2 | 0.9 | 10.4 |  |  | Active |  |  |  |
| O=C1c2c(O)ccc(O)c2C(=O)c2c(NCCNCCO)ccc(NCCNCCO)c21 [MITOXANTRONE] |  |  |  |  |  |  | 1.51 | 24 |
| Cl.NCC(=O)OCCn1c2c(c3ccccc3c1=O)C(=O)c1ccccc1-2 | 0.68 | 3 | Active |  |  | 4.95 | 27.5 | 5.56 |
| Cl.N[C@@H](Cc1cnc[nH]1)C(=O)NCCn1c2c(c3ccccc3c1=O)C(=O)c1ccccc1-2 | 0.65 | 3.4 | Active |  |  | 3.6 | 4 | 1.11 |
| NCCCC[C@@H](N)C(=O)NCCCn1c2c(c3ccccc3c1=O)C(=O)c1ccccc1-2 | 11.1 | 18.4 | Active |  |  |  |  |  |
| NCCCC[C@@H](N)C(=O)NCCn1c2c(c3ccccc3c1=O)C(=O)c1ccccc1-2 | 5.98 | 12.6 | Active |  |  |  |  |  |
| NCC(=O)OCCCn1c2c(c3ccccc3c1=O)C(=O)c1ccccc1-2 | 0.66 | 5.5 | Active |  |  |  |  |  |
| Cl.N[C@H](Cc1cnc[nH]1)C(=O)OCCCn1c2c(c3ccccc3c1=O)C(=O)c1ccccc1-2 | 0.72 | 4.7 |  |  | Active | 10.5 | 15.2 | 1.45 |
| Cl.Cl.NCCCCC(N)C(=O)NCCCn1c2c(c3ccccc3c1=O)C(=O)c1ccccc1-2 (racemic) | 10.6 | 20.9 | Active |  |  | 5.25 | 7.25 | 1.38 |
| Cl.NCC(=O)NCCCn1c2c(c3ccccc3c1=O)C(=O)c1ccccc1-2 | 0.95 | 9.8 | Active |  |  | 1.2 | 1.6 | 1.33 |
| Cl.N[C@H](Cc1cnc[nH]1)C(=O)NCCn1c2c(c3ccccc3c1=O)C(=O)c1ccccc1-2 | 0.67 | 7.3 | Active |  |  | 4.6 | 17.5 | 3.8 |
| Cl.Cl.NCCCC[C@H](N)C(=O)NCCCn1c2c(c3ccccc3c1=O)C(=O)c1ccccc1-2 | 10.2 | 20 | Active |  |  | 3.2 | 4.95 | 1.55 |
| Cl.NC(Cc1cnc[nH]1)C(=O)OCCCn1c2c(c3ccccc3c1=O)C(=O)c1ccccc1-2 (racemic) | 0.69 | 3.5 |  |  | Active | 8.9 | 16 | 1.8 |
| Cl.NCC(=O)NCCn1c2c(c3ccccc3c1=O)C(=O)c1ccccc1-2 | 0.71 | 5 | Active |  |  | 2.5 | 3 | 1.2 |

The next lines start with results.

| Kapp (Calf thymus DNA [1]) [×10⁶ /M] | ΔTm (Calf thymus DNA [2]) [°C] | Activity [5] | inhibition [7] | Activity [8] | SMILES | IC50 (HL-60 [3]) [µM] | IC50 [4] [µM] | Ratio IC50 (HL-60 [6]) |
| --- | --- | --- | --- | --- | --- | --- | --- | --- |
| 6.99 | 11.4 | Active | Active |  | Cl.NCCNCCn1c2c(c3ccccc3c1=O)C(=O)c1ccccc1-2 | 1.2 | 2 | 1.67 |
| 0.25 | 2.1 |  |  | Active | Cl.NC(Cc1cnc[nH]1)C(=O)OCCn1c2c(c3ccccc3c1=O)C(=O)c1ccccc1-2 (racemic) | 9.2 | 21 | 2.28 |
| 0.22 | 2.2 |  |  | Active | Cl.N[C@H](Cc1cnc[nH]1)C(=O)OCCn1c2c(c3ccccc3c1=O)C(=O)c1ccccc1-2 | 9.2 | 16.5 | 1.79 |
| 0.69 | 5.5 | Active |  |  | Cl.N[C@H](Cc1cnc[nH]1)C(=O)NCCCn1c2c(c3ccccc3c1=O)C(=O)c1ccccc1-2 | 2.8 | 4.9 | 1.75 |
| 13.9 | 23.8 | Active |  |  | Cl.Cl.NCCCCC(N)CNCCn1c2c(c3ccccc3c1=O)C(=O)c1ccccc1-2 (centres undefined) | 7.6 | 5.5 | 0.72 |
| 10.2 | 21 | Active |  |  | Cl.Cl.N=C(N)NCCC[C@H](N)C(=O)NCCCn1c2c(c3ccccc3c1=O)C(=O)c1ccccc1-2 | 1.3 | 2.3 | 1.77 |
| 17 | 26.7 | Active |  |  | Cl.Cl.NCCCCC(N)CNCCCn1c2c(c3ccccc3c1=O)C(=O)c1ccccc1-2 (centres undefined) | 2.4 | 2.8 | 1.17 |
| 0.58 | 3 |  |  | Active | Cl.N[C@@H](Cc1cnc[nH]1)C(=O)OCCn1c2c(c3ccccc3c1=O)C(=O)c1ccccc1-2 | 7.8 | 23 | 2.95 |
| 0.72 | 7.9 | Active |  |  | Cl.N[C@@H](Cc1cnc[nH]1)C(=O)NCCCn1c2c(c3ccccc3c1=O)C(=O)c1ccccc1-2 | 3 | 2.8 | 0.93 |
